Paper PMC10250156 (Molecular Metabolism, 2023)
Blank lines part the entries; values can stand above or below the molecule they belong to.

Key:
[1] = Chiral HPLC analysis of zeaxanthin stereoisomers in tissues; format: in vivo; conditions: Isx^−/−/Bco2^−/− mice on 250 mg/kg 3R,3′R-zeaxanthin diet
[2] = Light exposure experiment: zeaxanthin metabolites in eye and liver by HPLC; format: in vivo; conditions: albino Isx^−/−/Bco2^−/− mice, 250 mg/kg zeaxanthin, 4 weeks
In short: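 Albino mice were fed the 250 mg/kg or control diet for 4 weeks after weaning. Three groups were used: 24 h/day darkness (DC), a 12/12 h light/dark cycle (L/DC), or L/DC plus twice-weekly light stress from week 2 (LS). For light stress, mice were dark-adapted overnight, pupils were dilated with 1% tropicamide, and mice received 85,000 lux white light for 2 min. Whole eye and liver carotenoids were then quantified by HPLC.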

[3] = format: in vivo, mice
In short: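 Male and female mice were fed vitamin A-free diets for 4 weeks from weaning; the WT cohort received the 250 mg/kg diet. Tissues were weighed and snap-frozen at -80 °C. Carotenoids were extracted under dim red light from about 25 mg of intestinal segments, liver or eWAT, 100 uL serum, or one whole eye. Analysis was normal-phase silica HPLC with diode-array detection. Data are means ± SD, n=5 (eWAT: 3 females, 2 males); two-way ANOVA.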

[4] = HPLC analysis of zeaxanthin content in fecal matter during dietary intervention; format: in vivo, mice; conditions: 50 mg/kg zeaxanthin supplementation, 28 days
In short: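 Mice were fed vitamin A-free diets starting at weaning. Feces were collected on days 0, 1, 2, 4, 7, 14, 21 and 28 of the 28-day intervention. Carotenoids were extracted from about 25 mg feces under dim red light (<600 nm). Zeaxanthin was quantified by HPLC.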

[5] = Food intake and liver weight during zeaxanthin dietary intervention; format: in vivo; conditions: Bco2^−/− and Isx^−/−/Bco2^−/− mice, 0, 50, 250 mg/kg diet
In short: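 Male and female mice were placed on vitamin A-free diets after weaning at 4 weeks old, for 4 weeks. Zeaxanthin was given as water-soluble beadlets incorporated into the diet. Fresh diet was given weekly, and body weight was recorded then. Food consumption was the leftover food per cage divided by the number of mice in the cage. At study end, mice were anaesthetised and livers dissected and weighed.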

[6] = test system: albino Isx^−/−/Bco2^−/− mice; test: Skin colour phenotype of supplemented albino mice; format: in vivo; conditions: 250 mg/kg zeaxanthin, 4 weeks, hypercarotenemia
In short: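 Albino mice were fed a vitamin A-free diet containing 250 mg/kg zeaxanthin or no zeaxanthin (control) for 4 weeks, starting immediately after weaning. Skin colour of the ears, eyelids and nostrils was inspected and photographed.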

[7] = test system: albino Isx^−/−/Bco2^−/− mice; test: Electroretinography; format: in vivo; conditions: 250 mg/kg versus 0 mg/kg, 4 weeks
[8] = test system: albino Isx^−/−/Bco2^−/− mice; test: Optical coherence tomography; format: in vivo; conditions: 250 mg/kg versus 0 mg/kg, 4 weeks

Compound: CC1=C(/C=C/C(C)=C/C=C/C(C)=C/C=C/C=C(C)/C=C/C=C(C)/C=C/C2=C(C)C[C@H](O)CC2(C)C)C(C)(C)C[C@H](O)C1 [3R, 3′S-zeaxanthin]
- presence in the eyes by chiral HPLC [1]: no peak with a retention time of 3R, 3′S-zeaxanthin was detected

- concentration in the eyes of L/DC and LS groups compared to DC group [2]: increased
Compound: CC1=CC(=O)CC(C)(C)C1/C=C/C(C)=C/C=C/C(C)=C/C=C/C=C(C)/C=C/C=C(C)/C=C/C1C(C)=CC(=O)CC1(C)C (centres unmarked) [oxidized zeaxanthin, ε,ε-carotene 3, 3′-dione]

- total zeaxanthin or its oxidized form in liver between light treatment groups [2]: no light-dependent increase
- ocular levels between different light groups ([2]; DC, L/DC, LS): remained relatively constant
- total zeaxanthin in eWAT, Isx^−/−/Bco2^−/− versus Bco2^−/− mice ([3]; 50 mg/kg or 250 mg/kg diet, 4 weeks): significantly higher amounts
- concentration of carotenoids in eWAT and eyes compared with kidney and serum ([3]; 50 mg/kg zeaxanthin, Bco2^−/− and Isx^−/−/Bco2^−/− mice): two-fold higher
- amount of zeaxanthin in jejunum relative to other parts of the intestine ([3]; WT mice, 250 mg/kg diet, 4 weeks, major metabolite parent compound): highest amount
- fecal zeaxanthin excretion, Isx^−/−/Bco2^−/− versus Bco2^−/− mice [4]: excreted less zeaxanthin
- effect on food intake [5]: did not affect food intake
- skin phenotype (ears, eyelids, nostrils) [6]: yellow skin color phenotype
- ERG responses under photopic and scotopic conditions [7]: normal responses
Compound: CC1=C(/C=C/C(C)=C/C=C/C(C)=C/C=C/C=C(C)/C=C/C=C(C)/C=C/C2=C(C)C[C@@H](O)CC2(C)C)C(C)(C)C[C@H](O)C1 [zeaxanthin, 3R,3′R-zeaxanthin]
- form of zeaxanthin detectable in liver ([3]; 50 mg zeaxanthin diet, Bco2^−/− and Isx^−/−/Bco2^−/− mice, 4 weeks): only the oxidized form of zeaxanthin became detectable
- liver weight between dietary groups ([5]; 4 weeks): no significant difference in liver weight
- OCT: retinal morphology, supplemented versus non-supplemented mice [8]: no differences in the stratification of the retinal layers
